Values after ≈ are worked out from the molar mass of the structure shown. Ends that are not written are not given here.
Columns and labels:
S. aureus DA36424 = experiment: Bacterial cell survival assay with human defensins; format: cell-based, Staphylococcus aureus; conditions: strain DA36424; 10 μM peptide, NaPB pH 7.4, exponential phase cells, 37°C, 2 h
Solubility limit in MIEM = format: physicochemical; conditions: in MIEM (mammalian ionic environment medium, without NaCl, pH 7.4)
[1] = system: S. aureus DA37296 (cycled with PR-39); experiment: MIC of antibiotics by Etest; format: cell-based; conditions: Staphylococcus aureus
Outline: (§1)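 Strains were grown overnight with shaking at 37°C in Mueller–Hinton II broth and diluted to ∼10⁸ cfu/mL in the same broth. They were swabbed onto Mueller–Hinton II agar, an antibiotic Etest strip was applied, and plates were incubated at 37°C for 18–20 h. MIC is the lowest concentration with no visible growth, taken as the consensus of ≥2 independent determinations. Increases over WT were graded 2–5-fold or >5-fold, and EUCAST v5.0 breakpoints were used.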

[2] = system: S. aureus DA30559 (cycled with WGH); experiment: MIC of antibiotics by Etest; format: cell-based; conditions: Staphylococcus aureus
Outline: as §1

[3] = system: S. aureus DA29677 (cycled with LL-37); experiment: MIC of antibiotics by Etest; format: cell-based; conditions: Staphylococcus aureus
Outline: as §1

[4] = system: S. aureus DA30557 (cycled with WGH); experiment: MIC of antibiotics by Etest; format: cell-based, Staphylococcus aureus; conditions: for MIC: Staphylococcus aureus
Outline: as §1

[5] = system: S. aureus DA36424 (cycled with LL-37 and WGH); experiment: MIC of antibiotics by Etest; format: cell-based; conditions: Staphylococcus aureus
Outline: as §1

[6] = system: S. aureus DA29680 (cycled with LL-37); experiment: MIC of antibiotics by Etest; format: cell-based; conditions: Staphylococcus aureus
Outline: as §1

[7] = system: S. aureus DA35920 (cycled with PR-39); experiment: MIC of antibiotics by Etest; format: cell-based; conditions: Staphylococcus aureus
Outline: as §1

[8] = system: S. aureus DA30560 (cycled with no peptide); experiment: MIC of antibiotics by Etest; format: cell-based; conditions: Staphylococcus aureus
Outline: as §1

S. aureus DA28823 (WT) = experiment: MIC of antibiotics by Etest; format: cell-based; conditions: Staphylococcus aureus
Outline: as §1

S. aureus DA29677 = experiment: Bacterial cell survival assay with human defensins; format: cell-based, Staphylococcus aureus; conditions: strain DA29677, NaPB pH 7.4, exponential phase cells, 37°C, 2 h
Outline: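 Exponential-phase cells: overnight TSB culture diluted 1:100 in pre-warmed TSB, shaken 2 h at 37°C, washed once and resuspended in 10 mM sodium phosphate pH 7.4. Diluted to 0.69−4.7 × 10⁴ cfu/mL and exposed to hBD3 at 1 μM or other β-defensins at 10 μM, shaking in a sealed humidified container at 37°C for 2 h. Cells were plated on TSA for cfu. % survival = cfu with peptide/cfu without peptide × 100. Detection limit 1% survival. Mean ± SEM of ≥3 independent determinations.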

[9] = system: seven AMP-resistant S. aureus mutants; experiment: MIC of antibiotics by Etest, summary over mutants; format: cell-based, Staphylococcus aureus; conditions: Mueller–Hinton medium; for number of AMP-resistant mutants with reduced/diminished susceptibility: of seven mutants
Outline: as §1

solubility limit (Solubility limit in MIEM) [µg/mL]	MIC [1] [µg/mL]	MIC [2] [µg/mL]	MIC [3] [µg/mL]	MIC [4] [µg/mL]	MIC [5] [µg/mL]	MIC [6] [µg/mL]	MIC [7] [µg/mL]	Compound	bacterial survival after defensin exposure, relative to WT (in words) (S. aureus DA36424)	MIC [8] [µg/mL]	MIC (S. aureus DA28823 (WT)) [µg/mL]	resistance to human β-defensin, relative to WT (in words) (S. aureus DA29677; 10 μM peptide)	number of AMP-resistant mutants with reduced/diminished susceptibility [9]	increase in MIC ([4]; strain DA30557 (passaged with WGH), relative to WT, Etest) [fold]	susceptibility of all seven AMP-resistant mutants relative to WT (in words) [9]	resistance to human β-defensin, relative to WT (in words) (S. aureus DA29677; 1 μM peptide)
–	–	–	–	–	–	–	–	AFTCHCRRSCYSTEYSYGTCTVMGINHRFCCL (bicyclic or more) [HNP6]	significantly reduced survival	–	–	–	–	–	–	–
~550 (≈ 122 µM)	–	–	–	–	–	–	–	CC[C@H](C)[C@H](NC(=O)[C@H](CCCCN)NC(=O)[C@H](CCC(=O)O)NC(=O)[C@H](CCCCN)NC(=O)[C@H](CO)NC(=O)[C@H](CCCCN)NC(=O)[C@H](CCCNC(=N)N)NC(=O)[C@H](Cc1ccccc1)NC(=O)[C@H](Cc1ccccc1)NC(=O)[C@H](CC(=O)O)NC(=O)CNC(=O)[C@H](CC(C)C)NC(=O)[C@@H](N)CC(C)C)C(=O)NCC(=O)N[C@@H](CCCCN)C(=O)N[C@@H](CCC(=O)O)C(=O)N[C@@H](Cc1ccccc1)C(=O)N[C@@H](CCCCN)C(=O)N[C@@H](CCCNC(=N)N)C(=O)N[C@H](C(=O)N[C@H](C(=O)N[C@@H](CCC(N)=O)C(=O)N[C@@H](CCCNC(=N)N)C(=O)N[C@H](C(=O)N[C@@H](CCCCN)C(=O)N[C@@H](CC(=O)O)C(=O)N[C@@H](Cc1ccccc1)C(=O)N[C@@H](CC(C)C)C(=O)N[C@@H](CCCNC(=N)N)C(=O)N[C@@H](CC(N)=O)C(=O)N[C@@H](CC(C)C)C(=O)N[C@H](C(=O)N1CCC[C@H]1C(=O)N[C@@H](CCCNC(=N)N)C(=O)N[C@H](C(=O)N[C@@H](CCC(=O)O)C(=O)N[C@@H](CO)C(=O)O)[C@@H](C)O)C(C)C)[C@@H](C)CC)C(C)C)[C@@H](C)CC [LL-37]	–	–	–	–	–	–	–	–
–	0.25	0.38	0.19	0.38	0.38	0.25	0.19	CCO/N=C(\C(=O)N[C@@H]1C(=O)N2C(C(=O)[O-])=C(Sc3nc(-c4cc[n+](C)cc4)cs3)CS[C@H]12)c1nsc(N)n1 [CFT, ceftaroline]	–	0.25	0.25	–	–	–	–	–
–	–	–	–	–	–	–	–	DHYNCVSSGGQCLYSACPIFTKIQGTCYRGKAKCCK (also: bicyclic or more (positions not given here)) [hBD1]	–	–	–	increased resistance	–	–	–	–
–	–	–	–	–	–	–	–	teicoplanin [TEC]	–	–	–	–	–	–	diminished susceptibility	–
–	0.008	0.016	0.008	0.012	0.012	0.012	0.016	CO[C@H]1/C=C/O[C@@]2(C)Oc3c(C)c(O)c4c(O)c(c(/C=N/N5CCN(C)CC5)c(O)c4c3C2=O)NC(=O)/C(C)=C\C=C\[C@H](C)[C@H](O)[C@@H](C)[C@@H](O)[C@@H](C)[C@H](OC(C)=O)[C@@H]1C [RIF, rifampicin]	–	0.012	0.012	–	–	–	–	–
–	–	–	–	–	–	–	–	GIGDPVTCLKSGAICHPVFCPRRYKQIGTCGLPGTKCCKKP (also: bicyclic or more (positions not given here)) [hBD2]	–	–	–	increased resistance	–	–	–	–
–	2	1	1.5	2	2	1.5	1	CC(=O)NC[C@H]1CN(c2ccc(N3CCOCC3)c(F)c2)C(=O)O1 [LZD, linezolid]	–	2	2	–	–	–	–	–
–	6	4	6	4	4	4	3	O=C(N[C@H](CO)[C@H](O)c1ccc([N+](=O)[O-])cc1)C(Cl)Cl [CHL, chloramphenicol]	–	4	4	–	–	–	–	–
–	0.125	0.064	0.047	0.064	0.125	0.094	0.094	CCC[C@@H]1C[C@@H](C(=O)N[C@@H]([C@H]2O[C@H](SC)[C@H](O)[C@@H](O)[C@H]2O)[C@H](C)Cl)N(C)C1 [CLI, clindamycin]	–	0.094	0.094	–	–	–	–	–
–	0.125	0.125	0.125	0.094	0.25	0.094	0.094	C[C@H]1c2cccc(O)c2C(=O)C2=C(O)[C@]3(O)C(=O)C(C(N)=O)=C(O)[C@@H](N(C)C)[C@@H]3[C@@H](O)[C@@H]21 [DOX, doxycycline]	–	–	–	–	–	–	–	–
–	–	–	–	–	–	–	–	polymyxin B [PMB]	–	–	–	–	three of seven	–	–	–
–	–	–	–	–	–	–	–	GIINTLQKYYCRVRGGRCAVLSCLPKEEQIGKCSTRGRKCCRRKK (also: bicyclic or more (positions not given here)) [hBD3]	–	–	–	–	–	–	–	increased resistance

Compound	solubility limit (Solubility limit in MIEM) [µg/mL]	MIC [1] [µg/mL]	MIC [2] [µg/mL]	MIC [3] [µg/mL]	MIC [4] [µg/mL]	MIC [5] [µg/mL]	MIC [6] [µg/mL]	MIC [7] [µg/mL]	bacterial survival after defensin exposure, relative to WT (in words) (S. aureus DA36424)	MIC [8] [µg/mL]	MIC (S. aureus DA28823 (WT)) [µg/mL]	resistance to human β-defensin, relative to WT (in words) (S. aureus DA29677; 10 μM peptide)	number of AMP-resistant mutants with reduced/diminished susceptibility [9]	increase in MIC ([4]; strain DA30557 (passaged with WGH), relative to WT, Etest) [fold]	susceptibility of all seven AMP-resistant mutants relative to WT (in words) [9]	resistance to human β-defensin, relative to WT (in words) (S. aureus DA29677; 1 μM peptide)
CN(C)[C@@H]1C(O)=C(C(N)=O)C(=O)[C@@]2(O)C(O)=C3C(=O)c4c(O)cccc4[C@@](C)(O)[C@H]3C[C@@H]12 [TET, tetracycline]	–	0.19	0.19	0.19	0.25	0.25	0.25	0.125	–	0.094	0.094	–	six of seven	–	–	–
CNC(C)C1CCC(N)C(OC2C(N)CC(N)C(OC3OCC(C)(O)C(NC)C3O)C2O)O1 (centres unmarked) [GEN, gentamicin]	–	0.5	0.38	0.094	1	0.19	0.094	0.25	–	0.125	0.125	–	Four of seven	8	–	–
CC[C@H]1OC(=O)[C@H](C)[C@@H](O[C@H]2C[C@@](C)(OC)[C@@H](O)[C@H](C)O2)[C@H](C)[C@@H](O[C@@H]2O[C@H](C)C[C@H](N(C)C)[C@H]2O)[C@](C)(O)C[C@@H](C)C(=O)[C@H](C)[C@@H](O)[C@]1(C)O [ERY, erythromycin]	–	0.38	0.125	0.19	0.125	0.25	0.19	0.38	–	0.19	0.19	–	two of seven	–	–	–
CN(C)c1cc(NC(=O)CNC(C)(C)C)c(O)c2c1C[C@H]1C[C@H]3[C@H](N(C)C)C(O)=C(C(N)=O)C(=O)[C@@]3(O)C(O)=C1C2=O [TGC, tigecycline]	–	0.125	0.094	0.094	0.094	0.19	0.19	0.125	–	0.094	0.094	–	two of seven	–	–	–
CN[C@H](CC(C)C)C(=O)N[C@H]1C(=O)N[C@@H](CC(N)=O)C(=O)N[C@H]2C(=O)N[C@H]3C(=O)N[C@H](C(=O)N[C@H](C(=O)O)c4cc(O)cc(O)c4-c4cc3ccc4O)[C@H](O)c3ccc(c(Cl)c3)Oc3cc2cc(c3O[C@@H]2O[C@H](CO)[C@@H](O)[C@H](O)[C@H]2O[C@H]2C[C@](C)(N)[C@H](O)[C@H](C)O2)Oc2ccc(cc2Cl)[C@H]1O [VAN, vancomycin]	–	2	1.5	2	2	2	2	2	–	1.5	1.5	–	–	–	little to no change in susceptibility	–
